Assay results taken from ChEMBL document CHEMBL2417498, “Design and synthesis of 6,7-methylenedioxy-4-substituted phenylquinolin-2(1H)-one derivatives as novel anticancer agents that induce apoptosis with cell cycle arrest at G2/M phase” (Bioorg Med Chem, 2013).
Active and inactive are the calls of the source. No cut-off for these calls is given here.

Columns and labels:
[1] = Cytotoxicity against human H460 cells after 48 hrs by MTT assay; type: functional, cell-based; details: NCI-H460, 48 h
Method in brief: (§1)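 Log-phase tumour cells grown in RPMI-1640 with 10% FBS, penicillin/streptomycin and 1% L-glutamine at 37 °C, 5% CO2. Cells treated with vehicle or a range of concentrations for 48 h. Growth measured by MTT reduction, absorbance at 570 nm. IC50 is the concentration giving 50% proliferation inhibition, from 3 independent experiments.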

[2] = Cytotoxicity against human Hep3B cells after 48 hrs by MTT assay; type: functional, cell-based, Hep 3B2
Method in brief: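 Detroit 551 normal skin cells and Hep 3B hepatoma cells grown in DMEM with 10% FBS, penicillin/streptomycin and 1% L-glutamine at 37 °C, 5% CO2. Log-phase cells treated with vehicle or a range of concentrations for 48 h. MTT reduction read at 570 nm. IC50 (50% proliferation inhibition) taken from 3 independent experiments.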

[3] = system: HL-60; test: Cytotoxicity against human HL60 cells after 48 hrs by MTT assay; type: functional, cell-based; details: HL-60, 48 h; method in brief: as §1
[4] = Cytotoxicity against human 2774 cells after 48 hrs by MTT assay; type: functional, cell-based
[5] = system: NCI-H460; test: Induction of apoptosis in human H460 cells assessed as caspase3 cleavage at 1 to 5 uM by Western blot analysis; type: functional, cell-based
Method in brief: (§2)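 H460 cells exposed 24 h at the indicated concentrations; lysates cleared at 12,000 g, protein quantified by Bradford, resolved on 10% SDS-polyacrylamide gels, blotted to nitrocellulose and detected by chemiluminescence.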

[6] = system: NCI-H460; test: Increase in CDK1 expression in human H460 cells after 24 hrs by Western blot analysis; type: functional, cell-based; method in brief: as §2
[7] = system: HL-60; test: Decrease in cyclin B1 expression in human HL60 cells at 0.25 to 1 uM after 24 hrs by Western blot analysis; type: functional, cell-based
Method in brief: (§3)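 HL-60 cells treated 24 h at the indicated concentrations, harvested, lysed (30 min on ice, 12,000 g spin), protein by Bradford; samples run on 10% SDS-PAGE, transferred to nitrocellulose, immunodetected by chemiluminescence.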

[8] = system: HL-60; test: Increase in cyclin B1 expression in human HL60 cells at 0.25 to 1 uM after 24 hrs by Western blot analysis; type: functional, cell-based; method in brief: as §3
[9] = Cell cycle arrest in human H460 cells assessed as accumulation at G2/M phase at 2.5 uM after 24 hrs by propidium iodide staining-based FACS analysis (reference value: 10.73%); type: functional; details: NCI-H460
Method in brief: (§4)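 H460 cells treated 24 h with 1.0, 2.5 or 5.0 µM; washed in PBS, fixed overnight in 70% ice-cold ethanol at −20 °C, stained 30 min in the dark with 0.1% Triton X-100, 0.2 mg/mL RNase and 20 µg/mL propidium iodide; DNA content by flow cytometry, phase distribution from histogram modelling.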

[10] = Cell cycle arrest in human H460 cells assessed as accumulation at G2/M phase at 1 uM after 24 hrs by propidium iodide staining-based FACS analysis (reference value: 10.73%); type: functional; details: NCI-H460; method in brief: as §4
[11] = Cell cycle arrest in human H460 cells assessed as accumulation at S phase at 5 uM after 24 hrs by propidium iodide staining-based FACS analysis (reference value: 43.08%); type: functional; details: NCI-H460; method in brief: as §4
[12] = Cell cycle arrest in human H460 cells assessed as accumulation at S phase at 2.5 uM after 24 hrs by propidium iodide staining-based FACS analysis (reference value: 43.08%); type: functional; details: NCI-H460; method in brief: as §4
[13] = Cell cycle arrest in human H460 cells assessed as accumulation at S phase at 1 uM after 24 hrs by propidium iodide staining-based FACS analysis (reference value: 43.08%); type: functional; details: NCI-H460; method in brief: as §4
[14] = Cell cycle arrest in human H460 cells assessed as accumulation at G0/G1 phase at 1 uM after 24 hrs by propidium iodide staining-based FACS analysis (reference value: 46.19%); type: functional; details: NCI-H460; method in brief: as §4
[15] = Cell cycle arrest in human H460 cells assessed as accumulation at sub G1 phase at 5 uM after 24 hrs by propidium iodide staining-based FACS analysis (reference value: 3.07%); type: functional; details: NCI-H460; method in brief: as §4
[16] = Cell cycle arrest in human H460 cells assessed as accumulation at sub G1 phase at 2.5 uM after 24 hrs by propidium iodide staining-based FACS analysis (reference value: 3.07%); type: functional; details: NCI-H460; method in brief: as §4
[17] = system: HL-60; test: Cell cycle arrest in human HL60 cells assessed as accumulation at G2/M phase at 1 uM after 24 hrs by propidium iodide staining-based FACS analysis (reference value: 10.51%); type: functional
[18] = system: HL-60; test: Cell cycle arrest in human HL60 cells assessed as accumulation at G2/M phase at 0.25 uM after 24 hrs by propidium iodide staining-based FACS analysis (reference value: 10.51%); type: functional
[19] = system: HL-60; test: Cell cycle arrest in human HL60 cells assessed as accumulation at S phase at 0.5 uM after 24 hrs by propidium iodide staining-based FACS analysis (reference value: 49.69%); type: functional
[20] = system: HL-60; test: Cell cycle arrest in human HL60 cells assessed as accumulation at S phase at 0.25 uM after 24 hrs by propidium iodide staining-based FACS analysis (reference value: 49.69%); type: functional
[21] = system: HL-60; test: Cell cycle arrest in human HL60 cells assessed as accumulation at G0/G1 phase at 0.5 uM after 24 hrs by propidium iodide staining-based FACS analysis (reference value: 39.80%); type: functional
[22] = system: HL-60; test: Cell cycle arrest in human HL60 cells assessed as accumulation at G0/G1 phase at 0.25 uM after 24 hrs by propidium iodide staining-based FACS analysis (reference value: 39.80%); type: functional
[23] = system: HL-60; test: Cell cycle arrest in human HL60 cells assessed as accumulation at sub G1 phase at 1.0 uM after 24 hrs by propidium iodide staining-based FACS analysis (reference value: 0.35%); type: functional
[24] = system: NCI-H460; test: Induction of apoptosis in human H460 cells assessed as appearance of nuclear fragmentation at 1 to 5 uM after 24 hrs by Hoechst 33258 staining-based microscopy; type: functional, cell-based
Method in brief: (§5)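 H460 plated at 5×10⁴ cells/well and incubated 24 h with 1.0, 2.5 or 5.0 µM; stained with 5 µg/mL Hoechst 33258 for 10 min, washed twice in PBS, fixed in 4% paraformaldehyde 10 min at 25 °C; nuclei scored for chromatin condensation, fragmentation and apoptotic bodies by fluorescence microscopy; 0.1% DMSO control.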

[25] = system: NCI-H460; test: Induction of apoptosis in human H460 cells assessed as appearance of apoptotic bodies at 1 to 5 uM after 24 hrs by Hoechst 33258 staining-based microscopy; type: functional, cell-based; method in brief: as §5
[26] = system: HL-60; test: Induction of apoptosis in human HL60 cells assessed as appearance of apoptotic bodies at 0.25 to 1 uM after 24 hrs by Hoechst 33258 staining-based microscopy; type: functional, cell-based
Method in brief: (§6)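 HL-60 seeded at 1×10⁵ cells/well, treated 24 h with 0.25, 0.5 or 1.0 µM; nuclei stained 10 min with 5 µg/mL Hoechst 33258, PBS-washed twice, fixed 10 min in 4% PFA at 25 °C; apoptotic morphology imaged by fluorescence microscopy against 0.1% DMSO-treated cells.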

[27] = system: HL-60; test: Induction of apoptosis in human HL60 cells assessed as appearance of nuclear fragmentation at 0.25 to 1 uM after 24 hrs by Hoechst 33258 staining-based microscopy; type: functional, cell-based; method in brief: as §6
[28] = system: HL-60; test: Induction of apoptosis in human HL60 cells assessed as chromatin condensation at 0.25 to 1 uM after 24 hrs by Hoechst 33258 staining-based microscopy; type: functional, cell-based; method in brief: as §6

In the case of COc1ccc(-c2cc(=O)[nH]c3cc4c(cc23)OCO4)c(OC)c1, the IC50 [1] is reported as 900 nM, the IC50 [2] is reported as 1000 nM and the IC50 [3] is reported as 400 nM. For the same compound, the IC50 [4] was 400 nM, the Activity [5] was “Active” and the Activity [6] was “Dose-dependent effect”. For the same compound, the Activity [7] was “Active”, the Activity [8] was “Active” and the Activity [9] was 71.6%. For the same compound, the Activity [10] was 54.4%, the Activity [11] was 22.4% and the Activity [12] was 18.8%. The Activity [13] was 44.1%, the Activity [14] was 1.57% and the Activity [15] was 11.2%. The Activity [16] was 11.7%, the Activity [17] was 40.54% and the Activity [18] was 11.87%. It also gave an Activity [19] of 30.16%, an Activity [20] of 46.76% and an Activity [21] of 44.82%. For the same compound, the Activity [22] was 41.36%, the Activity [23] was 19.65% and the Activity [24] was “Active”. For the same compound, the Activity [25] was “Active”, the Activity [26] was “Active” and the Activity [27] was “Active”. For the same compound, the Activity [28] was “Active”.
